# Legend:
# [1] = biological target: T1, Nitric oxide synthase 3 (Bos taurus) (UniProt P29473); assay: Inhibition of bovine recombinant eNOS expressed in Escherichia coli assessed as conversion of [gamma-14C]L-arginine to [14C]L-citrulline at 100 uM by radioactive assay relative to control; parameters: scale not given: the % may be the effect or the level left
# T1 sequence (whole entry): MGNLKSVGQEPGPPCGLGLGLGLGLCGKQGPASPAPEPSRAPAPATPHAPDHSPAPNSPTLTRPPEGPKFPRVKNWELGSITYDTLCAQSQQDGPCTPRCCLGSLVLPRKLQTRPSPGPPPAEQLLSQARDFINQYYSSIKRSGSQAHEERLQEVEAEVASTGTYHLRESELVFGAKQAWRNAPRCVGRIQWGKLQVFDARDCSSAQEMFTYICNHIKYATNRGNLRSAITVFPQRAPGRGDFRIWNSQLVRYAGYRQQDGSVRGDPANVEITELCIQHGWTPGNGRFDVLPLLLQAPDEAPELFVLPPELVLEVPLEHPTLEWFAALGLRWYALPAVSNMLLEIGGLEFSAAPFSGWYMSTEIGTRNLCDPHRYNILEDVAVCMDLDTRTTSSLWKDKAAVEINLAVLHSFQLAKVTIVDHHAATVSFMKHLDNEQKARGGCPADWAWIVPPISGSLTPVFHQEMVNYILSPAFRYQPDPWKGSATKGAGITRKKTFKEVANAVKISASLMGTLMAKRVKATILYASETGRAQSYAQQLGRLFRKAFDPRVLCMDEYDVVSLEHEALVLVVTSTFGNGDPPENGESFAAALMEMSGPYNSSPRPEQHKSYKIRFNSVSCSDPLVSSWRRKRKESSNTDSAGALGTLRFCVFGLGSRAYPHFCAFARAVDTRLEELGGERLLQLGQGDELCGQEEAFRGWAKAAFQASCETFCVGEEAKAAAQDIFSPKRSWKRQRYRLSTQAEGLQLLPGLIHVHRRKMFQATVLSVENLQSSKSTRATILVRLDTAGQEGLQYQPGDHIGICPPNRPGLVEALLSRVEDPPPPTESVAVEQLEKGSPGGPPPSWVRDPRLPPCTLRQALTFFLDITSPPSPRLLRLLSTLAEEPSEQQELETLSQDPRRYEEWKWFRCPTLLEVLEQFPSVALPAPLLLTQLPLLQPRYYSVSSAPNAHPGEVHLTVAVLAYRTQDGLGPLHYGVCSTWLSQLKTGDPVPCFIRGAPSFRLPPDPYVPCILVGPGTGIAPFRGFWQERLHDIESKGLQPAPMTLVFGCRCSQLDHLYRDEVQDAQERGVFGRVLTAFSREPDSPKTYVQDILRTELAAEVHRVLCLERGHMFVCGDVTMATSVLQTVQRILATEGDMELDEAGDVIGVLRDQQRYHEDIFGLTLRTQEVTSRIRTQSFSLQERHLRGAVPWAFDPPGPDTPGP
# How it was run: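 Purified enzymes: rat nNOS from S. cerevisiae, murine iNOS and bovine eNOS from E. coli. Reaction 5 min at 37 °C in 50 mM Hepes pH 7.4 with DTT, 1 mM NADPH, H4B, FAD, FMN, [14C]L-arginine (2.5 µM L-arginine) and 100 µM compound in 1% DMSO. nNOS/eNOS also got 1 mM CaCl2 and CaM, which iNOS lacked. [14C]citrulline isolated on Dowex and counted by scintillation; % of DMSO control, n=3.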
# [2] = biological target: T2, Nitric oxide synthase, inducible (Mus musculus) (UniProt P29477); assay: Inhibition of mouse recombinant iNOS expressed in Escherichia coli assessed as NADPH consumption at 100 uM after 2 mins by spectrophotometry
# T2 sequence (whole entry): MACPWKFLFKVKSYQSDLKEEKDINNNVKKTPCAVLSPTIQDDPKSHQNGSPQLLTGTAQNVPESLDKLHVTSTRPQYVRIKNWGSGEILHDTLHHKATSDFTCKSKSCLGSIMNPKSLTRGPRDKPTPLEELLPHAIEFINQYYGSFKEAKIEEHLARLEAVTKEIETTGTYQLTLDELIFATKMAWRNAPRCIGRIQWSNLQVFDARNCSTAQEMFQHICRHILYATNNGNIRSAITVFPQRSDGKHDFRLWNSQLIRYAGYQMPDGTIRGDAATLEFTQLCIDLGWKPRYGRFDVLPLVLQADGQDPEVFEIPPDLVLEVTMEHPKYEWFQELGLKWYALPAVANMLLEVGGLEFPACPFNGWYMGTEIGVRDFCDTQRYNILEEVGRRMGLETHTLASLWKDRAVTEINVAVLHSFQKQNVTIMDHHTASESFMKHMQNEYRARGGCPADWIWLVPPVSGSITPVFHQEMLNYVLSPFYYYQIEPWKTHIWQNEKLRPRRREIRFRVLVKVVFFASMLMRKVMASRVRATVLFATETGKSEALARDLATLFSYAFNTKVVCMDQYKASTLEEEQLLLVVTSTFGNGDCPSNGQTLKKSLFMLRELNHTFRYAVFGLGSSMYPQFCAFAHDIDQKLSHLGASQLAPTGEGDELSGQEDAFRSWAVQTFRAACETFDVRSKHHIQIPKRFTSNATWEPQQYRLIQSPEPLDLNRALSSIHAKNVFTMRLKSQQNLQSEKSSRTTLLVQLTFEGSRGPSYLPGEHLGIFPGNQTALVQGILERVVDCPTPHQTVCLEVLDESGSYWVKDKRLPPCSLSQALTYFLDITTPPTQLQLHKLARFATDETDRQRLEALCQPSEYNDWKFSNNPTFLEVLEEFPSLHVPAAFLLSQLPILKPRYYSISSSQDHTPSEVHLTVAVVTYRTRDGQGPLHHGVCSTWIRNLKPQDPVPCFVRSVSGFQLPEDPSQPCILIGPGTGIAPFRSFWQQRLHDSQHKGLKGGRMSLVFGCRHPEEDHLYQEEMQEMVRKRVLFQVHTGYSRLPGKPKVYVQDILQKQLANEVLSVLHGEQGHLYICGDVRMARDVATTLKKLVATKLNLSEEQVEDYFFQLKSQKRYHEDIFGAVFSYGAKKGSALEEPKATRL
# How it was run: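 Murine iNOS from E. coli (15–50 nM final) in 50 mM Hepes pH 7.4 with 5 mM DTT, 100 µM CaCl2, 200 µM NADPH, 10 µM H4B, 100 µM L-arginine and 100 µM compound. Cofactors and compound preincubated 2 min at 37 °C, enzyme added, and A340 followed for 3 min (ε 6.2 mM-1 cm-1). Given as % of 1% DMSO control NADPH oxidase rate.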
# [3] = biological target: T2, Nitric oxide synthase, inducible (Mus musculus); assay: Inhibition of mouse iNOS expressed in insect Sf9 cells assessed as residual activity at 100 uM by Griess assay relative to control
# How it was run: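 Murine iNOS produced in Sf9 insect cells. Buffer: 50 mM triethanolamine pH 7.5, 1 mM CHAPS, 10 mM 2-mercaptoethanol, 0.5 mM EDTA. Additions: 1 mM Mg2+, 5 µM FAD, 5 µM FMN, 0.5 mM NADPH, 10 µM H4B, 10 µg/ml CaM, 1 mM L-arginine. Compound at 100 µM final, 37 °C for 20 min. NADPH removed with LDH/pyruvate, then Griess read at 543 nm. Values are % of 1% DMSO control, 5 experiments.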
structure (smiles),measurement,setting,value
CC1=CC2=NCC(C(=O)c3ccc(OCc4ccc(Br)cc4)cc3)CN2C=C1.Cl (stereo not drawn),Activity,[1],77%
same,Remaining NADPH oxidation rate (% of DMSO control),[2],100%
CCCNC(=N)NCCC[C@H](N)C(=O)O,Activity,[3],88%
CC1=CC=CC2=NCC(C(=O)c3ccc(C)cc3)CN12.[O-][Cl+3]([O-])([O-])O (stereo not drawn),Activity,[1],84%
same,Activity,[3],99%
same,Remaining NADPH oxidation rate (% of DMSO control),[2],94%
CC1=CC2=NCC(C(=O)c3ccc(-c4ccccc4)cc3)CN2C=C1 (stereo not drawn),Activity,[3],40%
CC1=CC2=NCC(C(=O)c3ccc(-c4ccc(C#N)cc4)cc3)CN2C=C1.Cl (stereo not drawn),Activity,[1],18%
same,Remaining NADPH oxidation rate (% of DMSO control),[2],40%
O=C(c1ccc(Br)cc1)C1CN=C2C=CC=CN2C1 (stereo not drawn),Activity,[3],92%
CC1=CC=CC2=NCC(C(=O)c3ccc4ccccc4c3)CN12 (stereo not drawn),Activity,[3],75%
COc1ccc(C(=O)C2CN=C3C=C(C)C=CN3C2)cc1F.[O-][Cl+3]([O-])([O-])O (stereo not drawn),Activity,[1],59%
same,Remaining NADPH oxidation rate (% of DMSO control),[2],73%
CC1=CC2=NCC(C(=O)c3ccc(Br)cc3)CN2C=C1 (stereo not drawn),Activity,[3],33%
CC1=CC2=NCC(C(=O)c3ccc(-c4ccc(Br)cc4)cc3)CN2C(C)=C1 (stereo not drawn),Activity,[1],32%
same,Remaining NADPH oxidation rate (% of DMSO control),[2],72%
O=C(c1ccc2ccccc2c1)C1CN=C2C=CC=CN2C1 (stereo not drawn),Activity,[3],97%
CC1=CC=CC2=NCC(C(=O)c3ccc(F)cc3)CN12.[O-][Cl+3]([O-])([O-])O (stereo not drawn),Activity,[1],71%
same,Activity,[3],83%
same,Remaining NADPH oxidation rate (% of DMSO control),[2],87%
COc1ccc(C(=O)C2CN=C3C=CC=C(C)N3C2)cc1OC.[O-][Cl+3]([O-])([O-])O (stereo not drawn),Activity,[1],81%
same,Activity,[3],95%
same,Remaining NADPH oxidation rate (% of DMSO control),[2],92%
COc1ccc2cc(C(=O)C3CN=C4C=C(C)C=CN4C3)ccc2c1 (stereo not drawn),Activity,[3],72%
COc1ccc(-c2ccc(C(=O)C3CN=C4C=C(C)C=CN4C3)cc2)cc1.Cl (stereo not drawn),Activity,[1],15%
same,Remaining NADPH oxidation rate (% of DMSO control),[2],40%
CCSC(=N)N,Activity,[3],2%
CC1=CC2=NCC(C(=O)c3ccc4cc(C)ccc4c3)CN2C=C1.[O-][Cl+3]([O-])([O-])O (stereo not drawn),Activity,[1],48%
same,Activity,[3],90%
same,Remaining NADPH oxidation rate (% of DMSO control),[2],70%
CC1=CC2=NCC(C(=O)c3ccc4cc(C)ccc4c3)CN2C(C)=C1.[O-][Cl+3]([O-])([O-])O (stereo not drawn),Activity,[1],17%
same,Remaining NADPH oxidation rate (% of DMSO control),[2],72%
CC1=CC2=NCC(C(=O)c3ccccc3)CN2C=C1 (stereo not drawn),Activity,[3],16%
CC1=CC2=NCC(C(=O)c3ccc4ccccc4c3)CN2C=C1 (stereo not drawn),Activity,[3],28%
CC1=CC2=NCC(C(=O)c3ccc(OCc4ccc(Cl)cc4)cc3)CN2C=C1.[O-][Cl+3]([O-])([O-])O (stereo not drawn),Activity,[1],2%
same,Remaining NADPH oxidation rate (% of DMSO control),[2],64%
N=C(NCCC[C@H](N)C(=O)O)N[N+](=O)[O-],Activity,[1],5%
CC(=N)NCc1cccc(CN)c1,Activity,[3],3%
CC1=CC2=NCC(C(=O)c3ccc(-c4ccc(Br)cc4)cc3)CN2C=C1.[O-][Cl+3]([O-])([O-])O (stereo not drawn),Activity,[1],65%
same,Remaining NADPH oxidation rate (% of DMSO control),[2],64%
CC1=CC=CC2=NCC(C(=O)c3ccc(Br)cc3)CN12 (stereo not drawn),Activity,[3],9%
CC1=CC2=NCC(C(=O)c3ccc(Cl)cc3)CN2C=C1 (stereo not drawn),Activity,[3],28%
O=C(c1ccc(Cl)c(Cl)c1)C1CN=C2C=CC=CN2C1.[O-][Cl+3]([O-])([O-])O (stereo not drawn),Activity,[1],83%
same,Activity,[3],95%
same,Remaining NADPH oxidation rate (% of DMSO control),[2],100%
CC1=CC2=NCC(C(=O)c3ccc(F)cc3)CN2C=C1 (stereo not drawn),Activity,[3],78%
CC1=CC2=NCC(C(=O)c3ccc(OCc4ccc(C#N)cc4)cc3)CN2C=C1.[O-][Cl+3]([O-])([O-])O (stereo not drawn),Activity,[1],44%
same,Remaining NADPH oxidation rate (% of DMSO control),[2],77%

# — ChEMBL document CHEMBL1152488, “Synthesis and evaluation of pyrido[1,2-a]pyrimidines as inhibitors of nitric oxide synthases” (Eur J Med Chem, 2009)
